PGC1a acetyl inh = PGC1a acetylation modulation, inhibitor mode | U2OS PGC1a acetylation, AlphaScreen anti-acetyl-lysine; with virally co-expressed GCN5 acetyltransferase | actives 0.17% (n = 350,000) | inhibition, % at 15.6 µM;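 active = every replicate shows inhibition of at least 40%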
Vif inh = blocks HIV Vif function | HEK293T cells, Vif self-association by quenched fluorescence, imaging, 24 h | inhibition, % at 7.49 µM | actives 0.35% (n = 340,000); in the data active = inhibition above about 50%, passing the limit was not always enough
PglD DTNB = inhibitors of Campylobacter jejuni PglD acetyltransferase. inhibition, % at 12.5 µM. purified PglD enzyme, DTNB colorimetric CoA detection. AID 602405. actives 0.098% (n = 360,000); in the data active = inhibition above about 16%, passing the limit was not always enough
Ecoli rRNA inh = selective bacterial rRNA inhibition in E. coli | actives 1.6% (n = 350,000) | GFP signal change (wild-type ribosome), % (no concentration beside the values) | E. coli WT GFP vs humanized-ribosome RFP mutants, fluorescence, 24 h; active compounds read low; DMSO median 0, no signal -100;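 active = significant combined selectivity score with lowered wild-type GFP, culture density cut under 30%, mutant RFP and density less affected; inactive = any of these conditions unmet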
Cneo AK release = causes C. neoformans cell lysis | actives 0.2% (n = 360,000) | lysis activity, % at 15 µM | AID 651654 | adenylate kinase release luminescence, 4 h; normalised: neutral wells 0, clomiphene wells 100;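 active = mean lysis activity across replicates of at least 80%, whatever share of replicates individually reach that level; inactive = mean lysis activity below 80%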
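Assay system: Cryptococcus neoformans yeast cells / Dosing: single-point compound dose / Timing: 4 h at 37 °C static, read 1 h later / Measured by: luminescence of released adenylate kinase using an AK detection reagent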
FGF22 binding = FGF22 (human) thermal shift binding; Q9HCT0; recombinant FGF22 thermal shift, SYPRO orange fluorescence; percent of sucrose octasulfate shift, DMSO zero; activity (Tm shift, normalised), % at 9.99 µM; actives 1.5% (n = 340,000); AID 651658;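 active = mean Tm shift, scaled 0 neutral to 100 positive control, at about 1.3% or above, every replicate too, limit read from the data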
Target sequence (Q9HCT0 whole entry, looked up): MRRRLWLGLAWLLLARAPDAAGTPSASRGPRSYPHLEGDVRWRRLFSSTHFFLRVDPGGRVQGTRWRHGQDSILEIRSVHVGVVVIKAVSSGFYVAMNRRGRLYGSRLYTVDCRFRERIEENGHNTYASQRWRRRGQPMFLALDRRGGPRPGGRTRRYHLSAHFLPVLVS
Large screens that a line does not name were inactive. This is a sample that favours compounds with a hit; in the whole collection about 2.9% have one here.

CCCN1[C@H](CO)[C@H](c2ccc(-c3ccccc3F)cc2)[C@@H]1CNC(=O)C1CCC1	none (no result: PGC1a acetyl inh, Vif inh, PglD DTNB, Cneo AK release, FGF22 binding)
CCc1nnc(NC(=O)C(NC(=O)c2ccccc2Cl)C(C)C)s1 (stereo not drawn)	none (no result: PglD DTNB, Cneo AK release)
Cc1cccc(NC(=O)NC(C)C(c2ccccc2)N2CCN(C)CC2)c1 (stereo not drawn)	FGF22 binding 43.2 (no result: PGC1a acetyl inh, PglD DTNB, Cneo AK release)
C[C@@H]1CN([C@H](C)CO)C(=O)c2cc(NC(=O)Nc3ccc4c(c3)OCO4)ccc2O[C@@H](C)CCCCO[C@@H]1CN(C)S(=O)(=O)c1cn(C)cn1	none (no result: Vif inh)
CCCCCOc1ccc(Br)cc1/C(C)=N/NC1=NCCN1	Vif inh 75.3 (no result: Ecoli rRNA inh, FGF22 binding)
CCNC(=O)[C@@H]1[C@@H](CO)[C@@H]2Cn3c(ccc(-c4cccnc4)c3=O)[C@H]1N2Cc1ccccc1	none (no result: PGC1a acetyl inh, Vif inh)
C[C@@H]1CN([C@@H](C)CO)C(=O)c2cc(NC(=O)Nc3ccc(C(F)(F)F)cc3)ccc2O[C@H]1CN(C)Cc1ccc(C(=O)O)cc1	none (no result: Vif inh)
COCC(=O)N(C)C[C@@H]1Oc2ncc(C#CCC3CCCC3)cc2C(=O)N([C@@H](C)CO)C[C@H]1C	Cneo AK release 103.2 (no result: Vif inh)
CCOC(=O)C1(Cc2cccc(Cl)c2)CCCN(C(=O)C2CC2)C1 (stereo not drawn)	FGF22 binding 43 (no result: Vif inh)
O=C(COc1ccc(Cl)cc1)NCc1nnc2c3ccccc3c(-c3ccccc3)nn12	none (no result: PglD DTNB, Ecoli rRNA inh, Cneo AK release, FGF22 binding)
COc1ccc(S(=O)(=O)N2[C@@H]3CNC[C@H]2C3c2ccc(-c3cccc(C)c3)cc2)cc1 (stereo partly drawn)	none (no result: Vif inh, PglD DTNB, Cneo AK release, FGF22 binding)
Cc1nn2c(COc3ccc(NC(=O)C(C)C)cc3)nnc2c2ccccc12	none
O=S(=O)(NC1CCc2ccccc21)c1ccc(S(=O)(=O)N2CCCC2)cc1 (stereo not drawn)	Ecoli rRNA inh -28.7 (no result: PGC1a acetyl inh, PglD DTNB, Cneo AK release)
CCN(CC(=O)Nc1ccccc1OC)CC(=O)Nc1ccccc1-c1ccccc1	Ecoli rRNA inh -32 (no result: PglD DTNB, Cneo AK release)
O=C(COc1ccc(Cl)cc1)NCc1nnc(SCC(=O)N2CCCC2)o1	FGF22 binding 43 (no result: PGC1a acetyl inh)
COc1cc2cc(C(=O)NCCc3c[nH]c4ccccc34)c(N)nc2cc1OC	Ecoli rRNA inh -31 (no result: PGC1a acetyl inh, Vif inh, PglD DTNB, Cneo AK release)
CCCNC1(C(N)=O)CCN(Cc2ccccc2)CC1	FGF22 binding 43
O=C(C[C@H]1CC[C@@H]2[C@H](COC[C@@H](O)CN2S(=O)(=O)c2cccc(Cl)c2)O1)Nc1ccc(-c2ccccc2)cc1	FGF22 binding 1.3 (no result: Vif inh)
CCC(C)NS(=O)(=O)c1ccc(NC(=O)C2CCCO2)cc1 (stereo not drawn)	FGF22 binding 43.2 (no result: PGC1a acetyl inh, PglD DTNB, Cneo AK release)
CCCc1cn(CC[C@@H]2CC[C@H](NC(=O)C3CCCCC3)[C@@H](CO)O2)nn1	none (no result: Vif inh)
CCCCNS(=O)(=O)c1ccc(NC(=O)C2CCCO2)cc1 (stereo not drawn)	none (no result: Ecoli rRNA inh, FGF22 binding)
O=C(C[C@@H]1CC[C@@H]2[C@H](COC[C@H](O)CN2Cc2ccc(Cl)cc2)O1)NCc1ccccc1Cl	none (no result: Vif inh)
CCOC(=O)CSc1nnc2c3ccccc3n(C)c2n1	none
CCCCn1c(-c2ccncc2)nc2c1c(=O)[nH]c(=O)n2CC(C)C	Vif inh 56.9 (no result: Ecoli rRNA inh, FGF22 binding)
COc1ccc(NC(=O)CCCC2CCCCC2)cc1S(=O)(=O)N1CCCCC1	none (no result: PGC1a acetyl inh, PglD DTNB, Ecoli rRNA inh, Cneo AK release)
CC(C)Cn1c(-c2cc(Br)ccc2F)nc2c1c(=O)[nH]c(=O)n2CC(C)C	FGF22 binding 2.3
CCOc1ncccc1C(=O)OCC(=O)NCc1cccs1	none
CC(C)CC#Cc1cnc2c(c1)C(=O)N([C@@H](C)CO)C[C@@H](C)[C@@H](CN(C)C(=O)c1cccc(F)c1)O2	Cneo AK release 100.5 (no result: Vif inh)
CCOC(=O)CC(=O)CSc1ncnc2c1oc1ccccc12	Vif inh 57 (no result: PGC1a acetyl inh, Ecoli rRNA inh, FGF22 binding)
CC[n+]1c(/C=C/C=C/N(C(C)=O)c2ccccc2)sc2ccccc21	Vif inh 162.3 (no result: Ecoli rRNA inh, FGF22 binding)
COc1ccc([C@@H]2C/C=C\C[C@@H](c3ccccc3)NC(=O)CCC(=O)N2)c(OC)c1	none (no result: PGC1a acetyl inh, Vif inh, PglD DTNB, Cneo AK release, FGF22 binding)
COc1ccc(NS(=O)(=O)c2cccc(Cl)c2Cl)cc1S(=O)(=O)N1CCCCC1	Ecoli rRNA inh -35 (no result: PGC1a acetyl inh, PglD DTNB, Cneo AK release)
O=C(CC(c1ccccc1)c1ccccc1O)N1CCCC1 (stereo not drawn)	none (no result: PGC1a acetyl inh, FGF22 binding)
CNC[C@@H]1Oc2ccc(NS(=O)(=O)c3ccc(OC)cc3)cc2CC(=O)N([C@H](C)CO)C[C@H]1C	none (no result: Vif inh)

High-throughput results deposited in PubChem by Broad Institute.
